Assay outcomes from PubChem.
OX1R antag-1 – blocks the human orexin 1 receptor | O43613 | CHO/OX1R cells, Fluo-8 calcium fluorescence, orexin A | inhibition, % at 5 µM | 0.43% of 330,000 active;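 active = inhibition above its plate's threshold, mean inhibition of all tested compounds on the plate plus 3 SD, cut at about 37% in these data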;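 note: 0% = orexin A challenge wells and 100% = SB-334867-A antagonist wells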
Target sequence (O43613 whole entry, looked up): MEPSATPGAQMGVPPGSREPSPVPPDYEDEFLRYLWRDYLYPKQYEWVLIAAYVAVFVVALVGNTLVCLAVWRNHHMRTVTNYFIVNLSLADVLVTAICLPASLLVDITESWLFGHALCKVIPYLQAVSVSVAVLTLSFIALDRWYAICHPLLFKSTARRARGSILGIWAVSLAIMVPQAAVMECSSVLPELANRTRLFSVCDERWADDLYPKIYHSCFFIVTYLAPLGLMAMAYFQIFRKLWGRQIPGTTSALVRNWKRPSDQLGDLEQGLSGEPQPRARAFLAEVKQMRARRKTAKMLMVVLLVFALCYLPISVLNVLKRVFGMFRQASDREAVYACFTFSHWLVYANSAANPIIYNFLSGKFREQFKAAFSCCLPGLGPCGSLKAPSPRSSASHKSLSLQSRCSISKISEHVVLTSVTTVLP
M1 PAM parental – nonselective activator or artifact in parental CHO-K1 calcium assay. 0.02% of 360,000 active. AID 602247. activation, % at 3 µM. ATP EC20, Fluo-8 calcium fluorescence; 0% at ATP EC20, 100% at ATP max;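 active = activation above the run cutoff, the mean activation of all test compounds plus 3 SD, cut at about 40% in these data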;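 note: peak over basal fluorescence ratio in a 140 s read after ATP addition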
CHO parental Ca – counter-screen: ATP calcium response change in parental CHO cells; parental CHO-K1, ATP-induced calcium, Fluo-8 fluorescence; inhibition, % at 5.6 µM; 0.63% of 330,000 active;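 active = inhibition above that plate's mean sample inhibition plus 3 SD, cut at about 26% in these data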;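 note: 0% = ATP-challenged DMSO wells and 100% = DMSO wells without ATP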
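test system = CHO parental line | reagent = ATP stimulus | measured by = intracellular calcium via Fluo-8 no-wash fluorescent dye | control set = ATP and no-ATP DMSO wells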
CHO-K1 Ca ag – M1 agonist counterscreen hit in parental CHO-K1 cells. Fluo-8 calcium fluorescence; scaled to maximal ATP response, vehicle zero. activation, % at 3 µM. 0.48% of 360,000 active. AID 602248; in the data active = activation above about 15%;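 note: untransfected CHO-K1 host cells lacking M1 receptor as counterscreen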
CHO-K1 Ca antag – counter-screen for M1 antagonists: effect in parental CHO-K1 cells | ATP-induced calcium, Fluo-8 fluorescence | inhibition, % at 3 µM | 0.6% of 360,000 active;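 active = inhibition above a per-plate cutoff, the plate's mean sample inhibition plus 3 SD, cut at about 24% in these data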;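 note: 0% = DMSO plus EC80 ATP and 100% = DMSO alone without ATP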
OX1R antag-2 – blocks the human orexin 1 receptor | OX1R-expressing cells, FRET antagonist read-out | inhibition, % at 6.6 µM | 1.8% of 330,000 active | AID 485270; in the data active = inhibition mostly above about 38%, no sharp cut-off; inactive = mostly below about 40%;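 note: 0% = agonist challenge alone and 100% = reference antagonist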
Numbers without * were called inactive; nt = not tested or not shown. In the library only some 2.9% were active in any assay of this set; here they are far more common.

SMILES	OX1R antag-1	M1 PAM parental	CHO parental Ca	CHO-K1 Ca ag	CHO-K1 Ca antag	OX1R antag-2
N#CC(C#N)=NNc1ccc(S(=O)(=O)N2CCCCC2)cc1	1	5	-15	10	11	57*
C/C(CC(=O)Nc1ccc([N+](=O)[O-])cc1)=N\NC(=O)c1ccccc1[N+](=O)[O-]	32	8	32*	1	1	2
O=C1Nc2ccccc2Nc2ccc([N+](=O)[O-])cc21	-20	2	10	2	-6	11
COc1ccccc1OCC(=O)Nc1oc(-c2ccccc2)c(-c2ccccc2)c1C#N	-24	1	-13	0	-6	50*
Cc1ccccc1N1C(=O)c2cccc3cccc(c23)C1=O	-13	6	-16	1	-6	20
Clc1c(Cl)c(Cl)c2n[nH]nc2c1Cl	-4	-9	-7	10	-2	24
O=C(COC(=O)c1ccc([N+](=O)[O-])s1)NC(c1ccccc1)c1ccccc1	-28	17	-20	0	-9	49
COc1cccc(/C=N/NC(=O)CSCC(=O)Nc2ccccc2)c1O	-13	10	-16	2	-29	59*
c1ccc(CCN(Cc2ccccc2)C2CCN(C3CCCC3)CC2)cc1	-23	9	-1	4	-10	23
CCCN(CC(=O)Nc1ccccc1C)C(=O)c1ccc(NC2CC2)c([N+](=O)[O-])c1	-40	4	-17	1	-1	23
CC(=O)Cc1nsc(NC(=O)c2cn(-c3ccccc3)nc2-c2ccc(Br)cc2)n1	4	-5	-3	0	25*	10
CCN(CC)C(=O)CSc1nc(-c2cccs2)cc(-c2cccs2)c1C#N	3	-11	58*	1	-2	24
O=C(CNS(=O)(=O)c1c(Cl)cccc1Cl)OCC(=O)N1CCN(c2ccccc2)CC1	-33	-12	-1	1	26*	10
O=C(NCCCN1CCCCC1)c1ccc(CS(=O)c2ccc(F)cc2)o1 (stereo not drawn)	-6	-2	-5	0	-1	14
Cc1noc(C)c1NC(=O)Nc1ccc2c(c1)C(=O)N([C@@H](C)CO)C[C@@H](C)[C@@H](CN(C)Cc1ccc3c(c1)OCO3)O2	2	11	-5	0	-4	3
Cc1ccc(O)c(C(=O)c2cc(C#N)c(=O)n(-c3c(C)n(C)n(-c4ccccc4)c3=O)c2)c1	-28	-5	-9	3	2	16
O=C(COC(=O)c1cc(Cl)ccc1O)NCCC1=CCCCC1	-14	2	-15	2	-3	19
O=C(c1ccoc1)N1CCCC(N2CCN(c3cccc(Cl)c3)CC2)C1 (stereo not drawn)	nt	8	nt	2	-13	nt
CC(C)CNC(=S)NC(=O)c1csc([N+](=O)[O-])c1	-22	11	-20	4	-6	15
CC1(C(=O)NS(=O)(=O)c2ccc(Cl)cc2)CCN1C(=O)C/C=C/c1ccccc1 (stereo not drawn)	nt	23	nt	2	-16	nt
OCC1(CCc2ccccc2)CCN(C/C=C/c2ccccc2)CC1	-19	30	-17	21*	-12	-1
CC1CCN(CCNC(=O)C2CCCN(S(=O)(=O)c3cccc4nsnc34)C2)CC1 (stereo not drawn)	-33	-28	-21	-1	34*	21
Cc1ccc(-c2nn(-c3ccccc3)cc2/C=C/C(=O)OCC(=O)NC2CC2)o1	77*	0	83*	13	6	46
COc1cccc(Oc2cc(Cl)nc(N)n2)c1	-14	25	-8	2	-10	16
N#CC1=C(N)Oc2n[nH]c(-c3ccccc3)c2C1c1cccnc1 (stereo not drawn)	4	7	5	0	1	37
SMILES	OX1R antag-1	M1 PAM parental	CHO parental Ca	CHO-K1 Ca ag	CHO-K1 Ca antag	OX1R antag-2
CCCCOc1ccc(C(=O)N/C(=C\c2ccc(OC)cc2)C(=O)OCc2ccco2)cc1	-7	23	3	16*	-19	25
CC(=O)c1cccc(NC(=O)CCNS(=O)(=O)c2cccc3nsnc23)c1	-20	17	-14	0	-1	58*
CCOc1ccccc1N1CCN(CC(=O)N(CC(C)C)c2c(N)n(CC(C)C)c(=O)[nH]c2=O)CC1	-17	2	-5	1	-15	30
CC(=O)Nc1cccc(NC(=O)Nc2cccc(F)c2)c1	-11	4	0	0	-6	14
CC(Nc1ncnc2ccccc12)c1ccccc1 (stereo not drawn)	21	12	38*	11	24*	6
COc1cccc(-c2nn(-c3ccc(C)cc3)cc2C(=O)N2CCc3cc(OC)c(OC)cc3C2)c1	27	-3	-25	5	4	46*
CC(=O)c1ccc(OCCCC(=O)NCC(c2ccco2)N(C)C)cc1 (stereo not drawn)	-15	-8	-7	0	25*	13
COc1ccc(N2C(=S)NC3N2C(=S)NC3(C)c2ccccc2)cc1 (stereo not drawn)	-12	22	-2	1	-4	23
Nc1nc2ccc(NC(=O)c3ccco3)cc2s1	-19	-11	-8	0	-13	10
O=C(Nc1cccc(NC(=O)c2ccccc2Cl)c1)c1ccc([N+](=O)[O-])o1	19	-10	18	17*	4	41
COc1ccc(C)cc1N(CC(=O)Nc1ccc(S(=O)(=O)N2CCCC2)cc1)S(C)(=O)=O	nt	-5	nt	1	2	nt
Cc1ccc(Cl)c(OC(=O)Cn2cnc3c2c(=O)n(C)c(=O)n3C)c1	1	5	9	1	-6	10
O=C(NC(NNc1ccc([N+](=O)[O-])cc1)(C(F)(F)F)C(F)(F)F)c1ccccc1Cl	0	-8	2	1	19	25
OC1(C(F)(F)F)CC(c2ccc3ccccc3c2)=NO1 (stereo not drawn)	-10	11	-4	4	-13	7
COc1ccc(CCN(C)C(=O)CSc2nc3ncc(Cl)cc3[nH]2)cc1OC	-14	-2	-8	1	-13	40
CCOc1ccc(N2C(=O)Nc3ccccc3C2(O)C(=O)N2CCN(c3ccccn3)CC2)cc1 (stereo not drawn)	-22	8	-16	-1	-5	7
COc1ccccc1OCCCC(=O)Nc1nnc(C2CCCO2)s1 (stereo not drawn)	-19	7	-22	1	-6	4
O=C1CSC(=Nc2ccc(Cl)cc2)N1Cc1ccco1	-18	-20	-12	4	29*	13
COc1cc2[nH]c(=O)n3nc(-c4ccccc4)nc3c2cc1OC	1	0	-8	0	0	37*
O=C1N2CCSC2=NC1(Nc1nccs1)C(F)(F)F (stereo not drawn)	29	5	-3	0	0	48*
COC(=O)C1CC(O)CN1C(=O)Nc1cccc(C(F)(F)F)c1 (stereo not drawn)	-10	-18	-11	-1	29*	3
CCOC(=O)c1c(-c2ccc(OC)cc2)oc2c1C(OC(C)=O)CCC2 (stereo not drawn)	nt	-7	nt	1	3	nt
CC(=O)Nc1ccc(NC(=O)C(=O)NCC(c2ccco2)N2CCc3ccccc3C2)cc1 (stereo not drawn)	17	-9	49*	2	-4	19
COCCn1c(=N)c(S(=O)(=O)c2ccc(F)cc2)cc2c(=O)n3ccccc3nc21	-20	4	-15	0	-6	29
CC(C)[C@H](NC(=O)c1c(F)cccc1F)C(=O)OCC(=O)NNC(=O)c1ccccc1	nt	14	nt	1	-14	nt
